# From ChEMBL document CHEMBL5724801, “EUbOPEN Chemogenomics Library - Multiplex” (2024)
# “And” between values parts separate entries of the source, which are not always exact repeats. Identical values can stand only once.
# System: Fibroblast
# Experiment: Multiplex assay against human fibroblast
# Assay type: toxicity, cell-based
# In short: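 At seeding, live cells were stained with Hoechst33342, BioTracker Green Microtubule Cytoskeleton Dye, MitoTracker Red and Annexin V Alexa Fluor 680. After compound addition they were imaged on a CQ1 microscope at 37°C and 5% CO2, and CellPathfinder machine-learning gating sorted them into Hoechst high-intensity objects or normal cells, with normal cells further split into healthy, pyknosed or fragmented nuclei and pyknosed cells into mitotic or apoptotic. Tubulin, mitochondrial-mass and membrane-permeability phenotypes are given as per cents of cells with healthy nuclei.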
# [1] = 12 h, 1 µM, compound concentration 1 uM
# [2] = 12 h, 10 µM, compound concentration 10 uM
# [3] = 24 h, 1 µM, compound concentration 1 uM
# [4] = 24 h, 10 µM, compound concentration 10 uM
# [5] = 48 h, 1 µM, compound concentration 1 uM
# [6] = 48 h, 10 µM, compound concentration 10 uM
structure (smiles),measurement,setting,value
Cc1c(Cc2ccc3ccccc3n2)c2cc(F)ccc2n1CC(=O)O [TIMAPIPRANT],Population Apoptotic (%),[1],41% and 33%
same,Population Fragmented Nuclei (%),[1],12% and 28%
same,Population Healthy Nuclei (%),[1],67% and 49%
same,Population Hoechst High Intensity Objects (%),[1],5%
same,Population Membrane Permeable-Phenotype (%),[1],1% and 9%
same,Population Mitochondria Different-Phenotype (%),[1],7% and 4%
same,Population Mitotic Cells (%),[1],58% and 66%
same,Population Normal (%),[1],94%
same,Population Pyknosed Nuclei (%),[1],19% and 22%
same,Population Tubulin-Different-Phenotype (%),[1],26% and 43%
same,Total Cell Count,[1],171 and 142
same,Population Apoptotic (%),[2],66% and 53%
same,Population Fragmented Nuclei (%),[2],13% and 26%
same,Population Healthy Nuclei (%),[2],77% and 53%
same,Population Hoechst High Intensity Objects (%),[2],2% and 5%
same,Population Membrane Permeable-Phenotype (%),[2],0% and 1%
same,Population Mitochondria Different-Phenotype (%),[2],7%
same,Population Mitotic Cells (%),[2],33% and 46%
same,Population Normal (%),[2],97% and 95%
same,Population Pyknosed Nuclei (%),[2],8% and 19%
same,Population Tubulin-Different-Phenotype (%),[2],35% and 43%
same,Total Cell Count,[2],147 and 160
same,Population Apoptotic (%),[3],33% and 47%
same,Population Healthy Nuclei (%),[3],73% and 52%
same,Population Hoechst High Intensity Objects (%),[3],1% and 5%
same,Population Membrane Permeable-Phenotype (%),[3],3% and 7%
same,Population Mitochondria Different-Phenotype (%),[3],2% and 4%
same,Population Mitotic Cells (%),[3],66% and 52%
same,Population Normal (%),[3],98% and 94%
same,Population Pyknosed Nuclei (%),[3],17%
same,Population Tubulin-Different-Phenotype (%),[3],26% and 38%
same,Total Cell Count,[3],158 and 142
same,Population Apoptotic (%),[4],66% and 52%
same,Population Fragmented Nuclei (%),[4],14% and 29%
same,Population Healthy Nuclei (%),[4],77% and 58%
same,Population Hoechst High Intensity Objects (%),[4],2% and 7%
same,Population Membrane Permeable-Phenotype (%),[4],0% and 3%
same,Population Mitochondria Different-Phenotype (%),[4],6% and 10%
same,Population Mitotic Cells (%),[4],33% and 47%
same,Population Normal (%),[4],97% and 92%
same,Population Pyknosed Nuclei (%),[4],8% and 12%
same,Population Tubulin-Different-Phenotype (%),[4],30% and 52%
same,Total Cell Count,[4],150 and 164
same,Population Apoptotic (%),[5],72% and 61%
same,Population Fragmented Nuclei (%),[5],15% and 36%
same,Population Healthy Nuclei (%),[5],72% and 48%
same,Population Hoechst High Intensity Objects (%),[5],7% and 6%
same,Population Membrane Permeable-Phenotype (%),[5],0% and 2%
same,Population Mitochondria Different-Phenotype (%),[5],2% and 1%
same,Population Mitotic Cells (%),[5],27% and 38%
same,Population Normal (%),[5],92% and 94%
same,Population Pyknosed Nuclei (%),[5],12% and 14%
same,Population Tubulin-Different-Phenotype (%),[5],25% and 34%
same,Total Cell Count,[5],162 and 150
same,Population Apoptotic (%),[6],66% and 60%
same,Population Fragmented Nuclei (%),[6],18% and 30%
same,Population Healthy Nuclei (%),[6],75% and 59%
same,Population Hoechst High Intensity Objects (%),[6],5% and 2%
same,Population Membrane Permeable-Phenotype (%),[6],0% and 1%
same,Population Mitochondria Different-Phenotype (%),[6],3% and 1%
same,Population Mitotic Cells (%),[6],33% and 40%
same,Population Normal (%),[6],94% and 97%
same,Population Pyknosed Nuclei (%),[6],6% and 9%
same,Population Tubulin-Different-Phenotype (%),[6],31% and 37%
same,Total Cell Count,[6],152 and 157
Cc1cccc(F)c1C(=O)Nc1cnc(-c2cc3c(cc2Cl)OC(F)(F)O3)cn1 [ZEGOCRACTIN],Population Apoptotic (%),[1],6.56% and 18.18%
same,Population Fragmented Nuclei (%),[1],12.97% and 3.23%
same,Population Healthy Nuclei (%),[1],61.51% and 79.03%
same,Population Hoechst High Intensity Objects (%),[1],0%
same,Population Membrane Permeable-Phenotype (%),[1],2.04%
same,Population Mitochondria Different-Phenotype (%),[1],8.16%
same,Population Mitotic Cells (%),[1],93.44% and 81.82%
same,Population Normal (%),[1],100%
same,Population Pyknosed Nuclei (%),[1],25.52% and 17.74%
same,Population Tubulin-Different-Phenotype (%),[1],17.01% and 13.61%
same,Total Cell Count,[1],239 and 186
same,Population Apoptotic (%),[2],8.93% and 22.86%
same,Population Fragmented Nuclei (%),[2],13.11% and 8.77%
same,Population Healthy Nuclei (%),[2],56.28% and 70.76%
same,Population Hoechst High Intensity Objects (%),[2],0%
same,Population Membrane Permeable-Phenotype (%),[2],3.88% and 4.96%
same,Population Mitochondria Different-Phenotype (%),[2],17.48% and 19.01%
same,Population Mitotic Cells (%),[2],91.07% and 77.14%
same,Population Normal (%),[2],100%
same,Population Pyknosed Nuclei (%),[2],30.6% and 20.47%
same,Population Tubulin-Different-Phenotype (%),[2],24.27% and 42.15%
same,Total Cell Count,[2],183 and 171
same,Population Apoptotic (%),[3],11.11% and 9.52%
same,Population Fragmented Nuclei (%),[3],9.33% and 2.59%
same,Population Healthy Nuclei (%),[3],73.88% and 86.53%
same,Population Hoechst High Intensity Objects (%),[3],0%
same,Population Membrane Permeable-Phenotype (%),[3],3.54% and 0%
same,Population Mitochondria Different-Phenotype (%),[3],7.07% and 6.59%
same,Population Mitotic Cells (%),[3],88.89% and 90.48%
same,Population Normal (%),[3],100%
same,Population Pyknosed Nuclei (%),[3],16.79% and 10.88%
same,Population Tubulin-Different-Phenotype (%),[3],14.65% and 11.38%
same,Total Cell Count,[3],268 and 193
same,Population Apoptotic (%),[4],7.81% and 17.65%
same,Population Fragmented Nuclei (%),[4],13% and 8.14%
same,Population Healthy Nuclei (%),[4],55% and 72.09%
same,Population Hoechst High Intensity Objects (%),[4],0%
same,Population Membrane Permeable-Phenotype (%),[4],3.64% and 1.61%
same,Population Mitochondria Different-Phenotype (%),[4],14.55% and 32.26%
same,Population Mitotic Cells (%),[4],92.19% and 82.35%
same,Population Normal (%),[4],100%
same,Population Pyknosed Nuclei (%),[4],32% and 19.77%
same,Population Tubulin-Different-Phenotype (%),[4],37.27% and 46.77%
same,Total Cell Count,[4],200 and 172
same,Population Apoptotic (%),[5],15% and 35%
same,Population Fragmented Nuclei (%),[5],9.76% and 3.2%
same,Population Healthy Nuclei (%),[5],83.28% and 87.67%
same,Population Hoechst High Intensity Objects (%),[5],0%
same,Population Membrane Permeable-Phenotype (%),[5],1.26% and 2.6%
same,Population Mitochondria Different-Phenotype (%),[5],9.62% and 2.6%
same,Population Mitotic Cells (%),[5],85% and 65%
same,Population Normal (%),[5],100%
same,Population Pyknosed Nuclei (%),[5],6.97% and 9.13%
same,Population Tubulin-Different-Phenotype (%),[5],8.79% and 19.79%
same,Total Cell Count,[5],287 and 219
same,Population Apoptotic (%),[6],15% and 9.52%
same,Population Fragmented Nuclei (%),[6],10.91% and 9.6%
same,Population Healthy Nuclei (%),[6],70.91% and 78.53%
same,Population Hoechst High Intensity Objects (%),[6],0%
same,Population Membrane Permeable-Phenotype (%),[6],0.64% and 4.32%
same,Population Mitochondria Different-Phenotype (%),[6],20.51% and 13.67%
same,Population Mitotic Cells (%),[6],85% and 90.48%
same,Population Normal (%),[6],100%
same,Population Pyknosed Nuclei (%),[6],18.18% and 11.86%
same,Population Tubulin-Different-Phenotype (%),[6],28.21% and 56.83%
same,Total Cell Count,[6],220 and 177
